Source: publication PMC3951241 (Journal of medicinal chemistry, 2013)
Read-outs that look alike come from different tables or passages of the source.

Columns and labels:
[1] = test system: picrotoxin binding site on the heterogeneous GABAA receptors found in rat brain membranes; assay: [35S]TBPS displacement from rat brain membranes; settings: comparison of IC50 values
[2] = test system: tadpoles; assay: Tadpole loss of righting reflex; assay type: in vivo; settings: for EC50: read-out: Tadpole LSR EC50; for tadpole LRR EC50: loss of righting reflex, None = no effect at 10 μM; for tadpole LRR EC50 / Tadpole LSR EC50: ± SEM; for Tadpole LSR EC50: loss of swimming reflex, None = all animals had a swimming response at 10 μM test compound
[3] = biological target: rat wild type α1β2γ2L GABAA receptors (Rattus norvegicus, UniProt P62813+P63138); assay: Single-channel recordings in HEK 293 cells; assay type: cell-based; settings: 50 μM GABA + 20 μM compound; for OT long, mean duration of the longest-lived intracluster open time component: 4-7 patches
Outline: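 Single-channel currents from the rat wild-type α1β2γ2L GABAA receptor, activated by 50 μM GABA alone (control) or with 20 μM test compound; 4-7 patches per condition. Intracluster open-time histograms were fitted to sums of two or three exponentials, and closed-time histograms to three. Mean duration and fraction of the longest open component, and fraction of the longest closed component, were analysed statistically.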

[4] = test system: mice; assay: Anesthesia; assay type: in vivo, mouse; settings: tail vein injection
Outline: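 Mice received test compound by tail vein injection, dissolved in 22.5% aqueous 2-(hydroxypropyl)-β-cyclodextrin. Lower doses were made by serial dilution of the 8 mg/kg stock solution with 0.9% saline. Anesthesia was scored as loss of righting reflex (LRR), and LRR duration was recorded at each dose.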

[5] = test system: tadpoles; settings: cited from earlier work
[6] = test system: mice; settings: tail vein injection, previously found ref 15, cited from earlier work

CO[C@@H]1C[C@]2(C)[C@H](CC[C@@H]3[C@@H]2CC[C@@]2(C)C(=O)CC[C@@H]32)C[C@H]1O (single isomer, unassigned) [ent-2, (2α,3β,5β,8α,9β,10α,13α,14β)-3-Hydroxy-2-methoxyandrostan-17-one]
fold decrease in [35S]TBPS displacement potency relative to ent-1 [1]: about 21 fold
EC50 [2]: > 10 µM

C[C@@]12CC[C@H]3[C@@H](CC[C@@H]4C[C@@H](O)CC[C@]43C)[C@@H]1CC(=O)C2 (single isomer, unassigned) [ent-7, (3β,5β,8α,9β,10α,13α,14β)-3-Hydroxyandrostan-16-one]
OT long, mean duration of the longest-lived intracluster open time component [3]: 12.4 ± 3.4 ms
closed time, first listed component, duration ([3]; sample patch of Figure 3): 0.27 ms
closed time, first listed component, fraction ([3]; sample patch of Figure 3): 71%
closed time, second listed component, duration ([3]; sample patch of Figure 3): 2.1 ms
closed time, second listed component, fraction ([3]; sample patch of Figure 3): 24%
closed time, third listed component, duration ([3]; sample patch of Figure 3): 25.0 ms
closed time, third listed component, fraction ([3]; sample patch of Figure 3): 5%
open time, first listed component, duration ([3]; sample patch of Figure 3): 0.64 ms
open time, first listed component, fraction ([3]; sample patch of Figure 3): 39%
open time, second listed component, duration ([3]; sample patch of Figure 3): 10.9 ms
open time, second listed component, fraction ([3]; sample patch of Figure 3): 61%
fold increase in [35S]TBPS displacement potency relative to ent-1 [1]: about four
fold lower tadpole LRR EC50 relative to ent-1 ([2]; comparison of EC50 values): ~ three
fold lower tadpole LSR EC50 relative to ent-1 ([2]; comparison of EC50 values): ~ three
duration of LRR in mice ([4]; 8 mg/kg): about 3 min
duration of LRR in mice ([4]; 16 mg/kg): about 7 min

CO[C@@H]1C[C@]2(C)[C@H](CC[C@H]3[C@@H]4CC(=O)C[C@]4(C)CC[C@@H]32)C[C@H]1O (single isomer, unassigned) [ent-8, (2α,3β,5β,8α,9β,10α,13α,14β)-3-Hydroxy-2-methoxyandrostan-16-one]
fold decrease in [35S]TBPS displacement potency relative to ent-7 [1]: about 37 fold
fold higher tadpole LRR EC50 relative to ent-7 ([2]; comparison of EC50 values): ~ five
fold higher tadpole LSR EC50 relative to ent-7 ([2]; comparison of EC50 values): ~ five

CO[C@H]1[C@H]2CC[C@H]3[C@@H]4CC(=O)C[C@]4(C)CC[C@@H]3[C@]2(C)CC[C@@H]1O (single isomer, unassigned) [ent-9, (3β,4α,5β,8α,9β,10α,13α,14β)-3-Hydroxy-4-methoxyandrostan-16-one]
OT long, mean duration of the longest-lived intracluster open time component [3]: 17.7 ± 6.6 ms
closed time, first listed component, duration ([3]; sample patch of Figure 3): 0.24 ms
closed time, first listed component, fraction ([3]; sample patch of Figure 3): 67%
closed time, second listed component, fraction ([3]; sample patch of Figure 3): 28%
closed time, third listed component, duration ([3]; sample patch of Figure 3): 14.3 ms
closed time, third listed component, fraction ([3]; sample patch of Figure 3): 6%
open time, first listed component, duration ([3]; sample patch of Figure 3): 0.80 ms
open time, first listed component, fraction ([3]; sample patch of Figure 3): 52%
open time, second listed component, duration ([3]; sample patch of Figure 3): 30.3 ms
open time, second listed component, fraction ([3]; sample patch of Figure 3): 48%
duration of LRR in mice ([4]; 2 mg/kg (threshold dose)): about 1 min
duration of LRR in mice ([4]; 4 mg/kg): about 5 min
duration of LRR in mice ([4]; 8 mg/kg): about 9 min
threshold dose for LRR in mice [4]: 2 mg/kg

O=C1C[C@@H]2CC[C@H]3[C@@H](CC[C@@H]4C[C@@H](O)CC[C@H]43)[C@@H]2C1 (single isomer, unassigned) [ent-12, (3β,5β,8α,9β,10α,13α,14β)-3-Hydroxygonan-16-one]
OT long, mean duration of the longest-lived intracluster open time component [3]: 11.5 ± 3.3 ms
closed time, first listed component, duration ([3]; sample patch of Figure 3): 0.25 ms
closed time, first listed component, fraction ([3]; sample patch of Figure 3): 54%
closed time, second listed component, duration ([3]; sample patch of Figure 3): 2.0 ms
closed time, second listed component, fraction ([3]; sample patch of Figure 3): 24%
closed time, third listed component, duration ([3]; sample patch of Figure 3): 27.8 ms
closed time, third listed component, fraction ([3]; sample patch of Figure 3): 22%
open time, first listed component, duration ([3]; sample patch of Figure 3): 0.29 ms
open time, first listed component, fraction ([3]; sample patch of Figure 3): 29%
open time, second listed component, duration ([3]; sample patch of Figure 3): 2.1 ms
open time, second listed component, fraction ([3]; sample patch of Figure 3): 23%
open time, third listed component, duration ([3]; sample patch of Figure 3): 13.2 ms
open time, third listed component, fraction ([3]; sample patch of Figure 3): 48%
tadpole LRR EC50 [2]: neither LRR nor LSR and None
Tadpole LSR EC50 [2]: neither LRR nor LSR and None

C[C@]12CC[C@@H](O)C[C@@H]1CC[C@@H]1[C@@H]2CC[C@]2(C)C(=O)CC[C@@H]12 [compound 1, Androsterone]
EC50 ([5]; read-out: tadpole LRR EC50, loss of righting reflex, literature values ref 9): 3.38 ± 0.9 µM

CO[C@H]1C[C@@]2(C)[C@@H](CC[C@@H]3[C@@H]2CC[C@]2(C)C(=O)CC[C@@H]32)C[C@@H]1O [compound 2, (2β,3α,5α)-3-Hydroxy-2-methoxyandrostan-17-one]
fold decrease in [35S]TBPS displacement potency relative to steroid 1 [1]: about five
EC50 [2]: > 10 µM

CO[C@H]1[C@H](O)CC[C@]2(C)[C@H]3CC[C@]4(C)C(=O)CC[C@H]4[C@@H]3CC[C@@H]12 [compound 3, (3α,4β,5α)-3-Hydroxy-4-methoxyandrostan-17-one]
tadpole LRR EC50 [2]: None
Tadpole LSR EC50 [2]: None

C[C@]12CC[C@@H](O)C[C@@H]1CC[C@@H]1[C@@H]2C(=O)C[C@]2(C)/C(=C\C#N)CC[C@@H]12 [compound 4, [3α,5α,17(20)Z]-3-Hydroxy-11-oxopregn-17(20)-ene-21-nitrile]
EC50 ([5]; read-out: Tadpole LSR EC50, loss of swimming reflex, literature values ref 15): 5.48 ± 0.2 µM
EC50 ([5]; read-out: tadpole LRR EC50, loss of righting reflex, literature values ref 15): 1.44 ± 0.2 µM

CC(=O)[C@H]1CC[C@H]2[C@@H]3CC[C@H]4C[C@H](O)CC[C@]4(C)[C@H]3CC[C@]12C [compound 5, allopregnanolone]
EC50 ([5]; read-out: Tadpole LSR EC50, loss of swimming reflex, literature values ref 46): 5.5 ± 0.5 µM
EC50 ([5]; read-out: tadpole LRR EC50, loss of righting reflex, literature values ref 46): 0.42 ± 0.04 µM

CC(=O)[C@H]1CC[C@H]2[C@@H]3CC[C@H]4C[C@H](O)CC[C@]4(C)[C@H]3C(=O)C[C@]12C [compound 6, alphaxalone]
EC50 ([5]; read-out: Tadpole LSR EC50, loss of swimming reflex, literature values ref 48): 5.48 ± 0.11 µM
EC50 ([5]; read-out: tadpole LRR EC50, loss of righting reflex, literature values ref 48): 1.12 ± 0.14 µM
duration of LRR in mice ([4]; 16 mg/kg): about 4 min
duration of LRR in mice ([6]; 8 mg/kg): less than 1 min
threshold dose for LRR in mice [6]: 8 mg/kg
